Data from ChEMBL document CHEMBL4004808, “Antibacterial and Cytotoxic Phenolic Metabolites from the Fruits of Amorpha fruticosa” (J Nat Prod, 2017).
Converted amounts (≈) assume the structure as drawn. The source made the active and inactive calls. No cut-off for these calls is given here.

Tests used:
[1] = system: Staphylococcus aureus; experiment: Antibacterial activity against Staphylococcus aureus ATCC 25923 by broth microdilution method; assay type: functional
[2] = system: Staphylococcus aureus; experiment: Antibacterial activity against methicilin-resistant Staphylococcus aureus ATCC 700699 by broth microdilution method; assay type: functional; details: Mu50
How it was run: (§1)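 MIC determined by broth microdilution following CLSI recommendations, with moxifloxacin as positive control and DMSO as negative control.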

[3] = system: Enterococcus faecalis; experiment: Antibacterial activity against Enterococcus faecalis ATCC 29212 by broth microdilution method; assay type: functional; how it was run: as §1
[4] = system: Enterococcus faecalis; experiment: Antibacterial activity against vancomycin-resistant Enterococcus faecalis ATCC 51299 by broth microdilution method; assay type: functional; how it was run: as §1
[5] = system: Enterococcus faecium; experiment: Antibacterial activity against Enterococcus faecium ATCC 35667 by broth microdilution method; assay type: functional
How it was run: (§2)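 MIC by broth microdilution following CLSI recommendations; moxifloxacin as positive control, DMSO as negative control.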

[6] = system: Enterococcus faecium; experiment: Antibacterial activity against Enterococcus faecium ATCC 700221 by broth microdilution method; assay type: functional; how it was run: as §2
[7] = system: Mycobacterium tuberculosis; experiment: Antibacterial activity against Mycobacterium tuberculosis by broth microdilution method; assay type: functional
[8] = system: Acinetobacter baumannii; experiment: Antibacterial activity against Acinetobacter baumannii ATCC BAA1605 by broth microdilution method; assay type: functional; how it was run: as §2
[9] = system: MRC5; experiment: Cytotoxicity against human MRC5 cells after 48 hrs by resazurin dye-based fluorescence analysis; assay type: cell-based; details: MRC5, 48 h
[10] = system: THP-1; experiment: Cytotoxicity against human THP1 cells after 48 hrs by resazurin dye-based fluorescence analysis; assay type: cell-based; details: THP-1, 48 h
[11] = system: L5178Y; experiment: Cytotoxicity against mouse L5178Y cells by MTT assay; assay type: functional, cell-based
How it was run: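 MTT proliferation assay on the L5178Y murine lymphoma line, run three times; kahalalide F as positive control and 0.1% DMSO in medium as negative control.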

CC(C)=CCC/C(C)=C/Cc1c(O)cc(/C=C/c2ccccc2)cc1O [AMORPHASTILBOL]
MIC [1]: 6.3 µM (≈ 2.2 µg/mL)
MIC [2]: 3.1 µM (≈ 1.08 µg/mL)
MIC [3]: 12.5 µM (≈ 4.36 µg/mL)
MIC [4]: 6.3 µM (≈ 2.2 µg/mL)
MIC [5]: 6.3 µM (≈ 2.2 µg/mL)
MIC [6]: 6.3 µM (≈ 2.2 µg/mL)
MIC [7]: > 50 µM
MIC [8]: > 50 µM
IC50 [9]: 50 µM
IC50 [10]: 25 µM
Activity [11]: inactive

COc1cc(/C=C/c2ccccc2)cc(OC)c1C/C=C(\C)CCC=C(C)C
MIC [1]: > 100 µM
MIC [2]: > 100 µM
MIC [3]: > 100 µM
MIC [4]: > 100 µM
MIC [5]: 100 µM (≈ 37.7 µg/mL)
MIC [6]: > 100 µM
MIC [7]: > 50 µM
MIC [8]: > 50 µM
IC50 [9]: 100 µM
IC50 [10]: 100 µM
Activity [11]: inactive

CC(C)=CCC/C(C)=C/Cc1c(O)cc(O)c2c1O[C@H](c1ccccc1)[C@H](O)C2=O
MIC [1]: 100 µM (≈ 40.8 µg/mL)
MIC [2]: 100 µM (≈ 40.8 µg/mL)
MIC [3]: 50 µM (≈ 20.4 µg/mL)
MIC [4]: 100 µM (≈ 40.8 µg/mL)
MIC [5]: 100 µM (≈ 40.8 µg/mL)
MIC [6]: 100 µM (≈ 40.8 µg/mL)
MIC [7]: > 50 µM
MIC [8]: > 50 µM
IC50 [9]: 100 µM
IC50 [10]: 100 µM

C=C(C)[C@H]1Cc2c(ccc3c2O[C@@H]2COc4cc(OC)c(OC)cc4[C@@H]2C3=O)O1 [ROTENONE]
IC50 [11]: 0.3 µM

COc1cc2c(cc1OC)[C@@H]1C(=O)c3ccc4c(c3O[C@@H]1CO2)C=CC(C)(C)O4 [DEGUELIN]
IC50 [11]: 0.2 µM

COc1c(N2C[C@@H]3CCCN[C@@H]3C2)c(F)cc2c(=O)c(C(=O)O)cn(C3CC3)c12 [MOXIFLOXACIN]
MIC [1]: < 0.9 µM
MIC [2]: 3.8 µM (≈ 1.53 µg/mL)
MIC [3]: 0.9 µM (≈ 0.361 µg/mL)
MIC [4]: 0.9 µM (≈ 0.361 µg/mL)
MIC [5]: 1.9 µM (≈ 0.763 µg/mL)
MIC [6]: 7.8 µM (≈ 3.13 µg/mL)

CC(C)=CCC/C(C)=C/Cc1c(O)cc(CCc2ccccc2)cc1O
MIC [1]: 25 µM (≈ 8.76 µg/mL)
MIC [2]: 6.3 µM (≈ 2.21 µg/mL)
MIC [3]: 25 µM (≈ 8.76 µg/mL)
MIC [4]: 12.5 µM (≈ 4.38 µg/mL)
MIC [5]: 12.5 µM (≈ 4.38 µg/mL)
MIC [6]: 12.5 µM (≈ 4.38 µg/mL)
MIC [7]: > 50 µM
MIC [8]: > 50 µM
IC50 [10]: 50 µM
Activity [11]: inactive

COc1cc(CCc2ccccc2)c(C(=O)O)c(O)c1CC=C(C)C [AMORFRUTIN A]
MIC [1]: 50 µM (≈ 17 µg/mL)
MIC [2]: 6.3 µM (≈ 2.14 µg/mL)
MIC [3]: 100 µM (≈ 34 µg/mL)
MIC [4]: 25 µM (≈ 8.51 µg/mL)
MIC [5]: 50 µM (≈ 17 µg/mL)
MIC [6]: 25 µM (≈ 8.51 µg/mL)
MIC [7]: > 50 µM
MIC [8]: > 50 µM
IC50 [10]: 50 µM
Activity [11]: inactive

COc1cc(O)c2c(c1)O[C@@H]1COc3cc(OC)c(OC)cc3[C@@H]1C2=O
IC50 [11]: 0.2 µM

C=C(C)[C@@H](O)CC/C(C)=C/Cc1c(OC)cc(CCc2ccccc2)c(C(=O)O)c1O
Activity [11]: inactive

COc1ccc(-c2coc3c(C/C=C(\C)CCC=C(C)C)c(O)cc(O)c3c2=O)cc1O
MIC [1]: 100 µM (≈ 43.7 µg/mL)
MIC [2]: 100 µM (≈ 43.7 µg/mL)
MIC [3]: 50 µM (≈ 21.8 µg/mL)
MIC [4]: 100 µM (≈ 43.7 µg/mL)
MIC [5]: 25 µM (≈ 10.9 µg/mL)
MIC [6]: 25 µM (≈ 10.9 µg/mL)
MIC [7]: > 50 µM
MIC [8]: > 50 µM
IC50 [9]: 50 µM
IC50 [10]: 50 µM

COc1cc2c(cc1OC)[C@@H]1C(=O)c3ccc4c(c3O[C@@H]1CO2)C[C@H](C(C)(C)O)O4 [DALPANOL]
IC50 [11]: 0.7 µM

COC1=CC(=O)[C@]2(C=C1OC)OC[C@H]1Oc3c4c(cc(O)c3C(=O)[C@H]12)OC(C)(C)C=C4
IC50 [11]: 1.3 µM

C=C(CO)[C@H]1Cc2c(ccc3c2O[C@@H]2COc4cc(OC)c(OC)cc4[C@]2(O)C3=O)O1 [DABINOL]
IC50 [11]: 0.2 µM

COc1cc(CCc2ccccc2)c(C(=O)O)c(O)c1C/C=C(/C)CCC=C(C)C
MIC [1]: 12.5 µM (≈ 5.11 µg/mL)
MIC [2]: 12.5 µM (≈ 5.11 µg/mL)
MIC [3]: 6.3 µM (≈ 2.57 µg/mL)
MIC [4]: 6.3 µM (≈ 2.57 µg/mL)
MIC [5]: 6.3 µM (≈ 2.57 µg/mL)
MIC [6]: 6.3 µM (≈ 2.57 µg/mL)
MIC [7]: > 50 µM
MIC [8]: > 50 µM
IC50 [9]: 100 µM
IC50 [10]: 100 µM
Activity [11]: inactive

COC1=C[C@]2(OC[C@H]3Oc4c(ccc5c4C=CC(C)(C)O5)C(=O)[C@H]32)C(=O)CC1=O
IC50 [11]: 7.6 µM

CC(C)=CCC/C(C)=C/Cc1c(O)cc(/C=C\c2ccccc2)cc1O
MIC [1]: 100 µM (≈ 34.8 µg/mL)
MIC [2]: 100 µM (≈ 34.8 µg/mL)
MIC [3]: 100 µM (≈ 34.8 µg/mL)
MIC [4]: 100 µM (≈ 34.8 µg/mL)
MIC [5]: 100 µM (≈ 34.8 µg/mL)
MIC [6]: 100 µM (≈ 34.8 µg/mL)
MIC [7]: > 50 µM
MIC [8]: > 50 µM
IC50 [9]: 100 µM
IC50 [10]: 100 µM
Activity [11]: inactive

COc1cc2c(cc1OC)-c1c(oc3c4c(ccc3c1=O)OC(C)(C)C=C4)CO2 [DEHYDRODEGUELIN]
IC50 [11]: 10.2 µM

C/C=C1\NC(=O)[C@H](Cc2ccccc2)NC(=O)[C@@H](C(C)C)NC(=O)[C@@H](C(C)CC)NC(=O)[C@H](NC(=O)[C@H](NC(=O)[C@H](CCCN)NC(=O)[C@@H]2CCCN2C(=O)[C@H](NC(=O)[C@@H](NC(=O)[C@@H](NC(=O)[C@H](NC(=O)CCCC(C)C)C(C)C)C(C)O)C(C)C)C(C)C)C(C)CC)C(C)OC(=O)[C@H](C(C)C)NC1=O (some centres not stated)
IC50 [11]: 4.3 µM

COc1cc2c(cc1OC)[C@@H]1C(=O)c3ccc(O)c(CC=C(C)C)c3O[C@@H]1CO2 [ROTENONIC ACID]
IC50 [11]: 0.6 µM

CC(C)=CCC/C(C)=C\Cc1c(O)cc(CCc2ccccc2)c(C(=O)O)c1O
MIC [1]: 100 µM (≈ 39.5 µg/mL)
MIC [2]: 100 µM (≈ 39.5 µg/mL)
MIC [3]: 100 µM (≈ 39.5 µg/mL)
MIC [4]: 100 µM (≈ 39.5 µg/mL)
MIC [5]: 100 µM (≈ 39.5 µg/mL)
MIC [6]: 100 µM (≈ 39.5 µg/mL)
MIC [7]: > 50 µM
MIC [8]: > 50 µM
IC50 [9]: 100 µM
IC50 [10]: 100 µM
Activity [11]: inactive

CC(C)=CCC/C(C)=C/Cc1c(O)cc(/C=C/c2ccccc2)c(C(=O)O)c1O
MIC [1]: 12.5 µM (≈ 4.91 µg/mL)
MIC [2]: 12.5 µM (≈ 4.91 µg/mL)
MIC [3]: 25 µM (≈ 9.81 µg/mL)
MIC [4]: 25 µM (≈ 9.81 µg/mL)
MIC [5]: 25 µM (≈ 9.81 µg/mL)
MIC [6]: 25 µM (≈ 9.81 µg/mL)
MIC [7]: > 50 µM
MIC [8]: > 50 µM
IC50 [9]: 100 µM
IC50 [10]: 100 µM
Activity [11]: inactive

COc1ccc(-c2coc3cc(O)c(C/C=C(\C)CCC=C(C)C)c(O)c3c2=O)cc1O
MIC [1]: 100 µM (≈ 43.7 µg/mL)
MIC [2]: 100 µM (≈ 43.7 µg/mL)
MIC [3]: 25 µM (≈ 10.9 µg/mL)
MIC [4]: 50 µM (≈ 21.8 µg/mL)
MIC [5]: 25 µM (≈ 10.9 µg/mL)
MIC [6]: 12.5 µM (≈ 5.46 µg/mL)
MIC [7]: > 50 µM
MIC [8]: > 50 µM
IC50 [9]: 50 µM
IC50 [10]: 50 µM

C=C(C)[C@@H](O)CC/C(C)=C/Cc1c(O)cc(CCc2ccccc2)c(C(=O)O)c1O
Activity [11]: inactive

COc1cc2c(cc1OC)[C@@H]1C(=O)c3ccc4c(c3O[C@@H]1CO2)C[C@H](C(C)(C)O[C@@H]1O[C@H](CO)[C@@H](O)[C@H](O)[C@H]1O)O4
IC50 [11]: 1.7 µM

CC(C)=CCC/C(C)=C/Cc1c(O)ccc(C(=O)/C=C/c2ccc(O)cc2)c1O [XANTHOANGELOL]
MIC [1]: 25 µM (≈ 9.81 µg/mL)
MIC [2]: 3.1 µM (≈ 1.22 µg/mL)
MIC [3]: 12.5 µM (≈ 4.91 µg/mL)
MIC [4]: 6.3 µM (≈ 2.47 µg/mL)
MIC [5]: 12.5 µM (≈ 4.91 µg/mL)
MIC [6]: 3.1 µM (≈ 1.22 µg/mL)
MIC [7]: > 50 µM
MIC [8]: > 50 µM
IC50 [9]: 25 µM
IC50 [10]: 25 µM

COc1cc2c(cc1OC)[C@@H]1C(=O)c3c(O)cc4c(c3O[C@@H]1CO2)C=CC(C)(C)O4 [TOXICAROL]
IC50 [11]: 0.2 µM

CC(C)=CCC/C(C)=C/Cc1c(O)cc(/C=C\c2ccccc2)c(C(=O)O)c1O
MIC [1]: 50 µM (≈ 19.6 µg/mL)
MIC [2]: 100 µM (≈ 39.2 µg/mL)
MIC [3]: 50 µM (≈ 19.6 µg/mL)
MIC [4]: 100 µM (≈ 39.2 µg/mL)
MIC [5]: 50 µM (≈ 19.6 µg/mL)
MIC [6]: 100 µM (≈ 39.2 µg/mL)
MIC [7]: > 50 µM
MIC [8]: > 50 µM
IC50 [9]: 100 µM
IC50 [10]: 100 µM
Activity [11]: inactive
